Results: ChEMBL document CHEMBL5053511, “Discovery of a Novel BCL-XL PROTAC Degrader with Enhanced BCL-2 Inhibition” (J Med Chem, 2021)
Values belong to the molecule of their own block, whether it stands above or below them. Activity calls are given as the source filed them. The rule behind the calls is not given here.

Columns and labels:
MOLT-4 = test: Cytotoxicity against human MOLT-4 cells assessed as reduction in cell viability measured after 48 hrs by MTS assay; assay type: functional, cell-based; conditions: MOLT-4, 48 h
RS4-11 [1] = test: Cytotoxicity against human RS4-11 cells assessed as reduction in cell viability measured after 48 hrs by MTS assay; assay type: functional, cell-based; conditions: RS4-11, 48 h
[2] = molecular target: T1, von Hippel-Lindau disease tumor suppressor/Bcl-2-like protein 1 (Homo sapiens, UniProt Q07817+P40337); test: Protac activity at VHL/BCL-XL in human RS4-11 assessed as decrease in BCL-XL protein level at up to […] measured after 16 hrs by Western blot analysis
How it was run: (§1)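 MOLT-4 or RS4;11 cells were treated at a range of concentrations for 16 h. BCL-XL was immunoblotted with β-actin loading control, and band densitometry was normalised to β-actin. Mean ± SD of three independent experiments in triplicate.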
Target sequence in this assay (P40337 whole entry, looked up): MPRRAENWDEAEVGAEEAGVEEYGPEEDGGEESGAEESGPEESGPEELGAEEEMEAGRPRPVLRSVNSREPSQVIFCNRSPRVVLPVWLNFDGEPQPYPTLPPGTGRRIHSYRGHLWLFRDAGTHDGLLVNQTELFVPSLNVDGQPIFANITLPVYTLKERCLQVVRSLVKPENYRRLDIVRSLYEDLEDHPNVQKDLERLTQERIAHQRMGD
Target sequence in this assay (Q07817 whole entry, looked up): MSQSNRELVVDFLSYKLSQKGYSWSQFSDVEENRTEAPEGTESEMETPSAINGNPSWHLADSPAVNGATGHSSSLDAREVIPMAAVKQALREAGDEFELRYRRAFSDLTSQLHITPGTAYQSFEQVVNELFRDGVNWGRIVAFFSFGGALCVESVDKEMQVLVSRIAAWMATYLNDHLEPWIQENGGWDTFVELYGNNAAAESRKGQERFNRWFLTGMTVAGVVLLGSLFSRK

[3] = molecular target: T2, von Hippel-Lindau disease tumor suppressor/Apoptosis regulator Bcl-2 (Homo sapiens) (UniProt P10415+P40337); test: Binding affinity to Halo-tagged VHL/HiBiT-tagged BCL-2 (unknown origin) expressed in HEK293T cells assessed as ternary complex formation at up to 100000 nM measured after 6 hrs by NanoBRET assay; assay type: cell-based
T2 sequence (P10415 whole entry, looked up): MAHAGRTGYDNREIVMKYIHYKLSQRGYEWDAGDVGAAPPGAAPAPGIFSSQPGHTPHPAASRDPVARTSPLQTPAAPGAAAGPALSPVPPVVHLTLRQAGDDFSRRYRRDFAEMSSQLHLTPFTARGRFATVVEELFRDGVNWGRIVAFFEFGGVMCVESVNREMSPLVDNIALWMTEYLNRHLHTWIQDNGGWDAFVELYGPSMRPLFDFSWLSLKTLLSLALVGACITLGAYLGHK
T2 sequence (P40337 whole entry, looked up): as the sequence (P40337 whole entry, looked up) above
How it was run: (§2)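 NanoBRET in live HEK 293T cells. Cells were transfected with HaloTag-VHL (1 µg), HiBit-BCL-XL or HiBit-BCL-2 (10 ng) and LgBit (10 ng). After 24 h they were seeded at 2×10^4 per well in Opti-MEM with 4% FBS, with or without HaloTag 618 ligand, and held overnight. Serial compound doses were given for 6 h at 37 °C, then Nano-Glo substrate was added and mBRET ratios read. Mean ± s.e.m. of two experiments in triplicate.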

[4] = molecular target: T1, von Hippel-Lindau disease tumor suppressor/Bcl-2-like protein 1; test: Binding affinity to VHL/ BCL-XL in human RS4-11 cells assessed as ternary complex formation at up to 300 nM measured after 12 hrs in presence of VHL-032 by immunoprecipitation assay; assay type: cell-based
Target sequence in this assay (P40337 whole entry, looked up): as above
Target sequence in this assay (Q07817 whole entry, looked up): as the sequence (Q07817 whole entry, looked up) above

[5] = molecular target: T1, von Hippel-Lindau disease tumor suppressor/Bcl-2-like protein 1; test: Binding affinity to Halo-tagged VHL/HiBiT-tagged BCL-XL (unknown origin) expressed in HEK293T cells assessed as ternary complex formation at up to 100000 nM measured after 6 hrs by NanoBRET assay; assay type: cell-based; how it was run: as §2
Target sequence in this assay (P40337 whole entry, looked up): as the sequence (P40337 whole entry, looked up) above
Target sequence in this assay (Q07817 whole entry, looked up): as the sequence (Q07817 whole entry, looked up) above

[6] = molecular target: T2, von Hippel-Lindau disease tumor suppressor/Apoptosis regulator Bcl-2 (Homo sapiens); test: Binding affinity to VHL/BCL-2 in human RS4-11 cells assessed as ternary complex formation at up to 300 nM measured after 12 hrs in presence of VHL-032 by immunoprecipitation assay; assay type: cell-based
[7] = molecular target: T1, von Hippel-Lindau disease tumor suppressor/Bcl-2-like protein 1; test: Protac activity at VHL/BCL-XL in human MOLT-4 assessed as decrease in BCL-XL protein level at up to […] measured after 16 hrs by Western blot analysis; how it was run: as §1
Target sequence in this assay (P40337 whole entry, looked up): as the sequence (P40337 whole entry, looked up) above
Target sequence in this assay (Q07817 whole entry, looked up): as the sequence (Q07817 whole entry, looked up) above

[8] = molecular target: T1, von Hippel-Lindau disease tumor suppressor/Bcl-2-like protein 1; test: Binding affinity to VHL/ BCL-XL in human RS4-11 cells assessed as ternary complex formation at up to 300 nM measured after 12 hrs by immunoprecipitation assay; assay type: cell-based
Target sequence in this assay (P40337 whole entry, looked up): as the sequence (P40337 whole entry, looked up) above
Target sequence in this assay (Q07817 whole entry, looked up): as the sequence (Q07817 whole entry, looked up) above

Bcl-2-like protein 1 = Bcl-2-like protein 1 (Homo sapiens, UniProt Q07817); test: Displacement of biotin-tagged LWAAQRYGRELRRMSDEFEGSFKGL from human BCL-XL expressed in Escherichia coli measured after 2 hrs by AlphaScreen assay
Chain of Bcl-2-like protein 1 (Q07817 whole entry): as the sequence (Q07817 whole entry, looked up) above
How it was run: (§3)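 AlphaScreen displacement, run with or without VCB. Anti-His acceptor beads were added for 1 h at room temperature, then streptavidin donor beads for 30 min in the dark. Ki was fitted by one-site competitive model from peptide concentration and measured Kd values; reported as mean ± SD of at least two experiments in triplicate.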

[9] = molecular target: T1, von Hippel-Lindau disease tumor suppressor/Bcl-2-like protein 1; test: Protac activity at VHL/BCL-XL in human MOLT-4 cells assessed as decrease in BCL-XL protein level by densitometric analysis; assay type: cell-based; how it was run: as §1
Target sequence in this assay (Q07817 whole entry): as the sequence (Q07817 whole entry, looked up) above
Target sequence in this assay (P40337 whole entry): as the sequence (P40337 whole entry, looked up) above

[10] = (§4) Binding affinity to human BCL-XL expressed in Escherichia coli/recombinant human VHL (54 to end residues) fused to human N-terminal GST-tagged elongin-C/elongin -B/N-terminal His-tagged CUL2/Rbx1 expressed in baculovirus infected Sf21 insect cells measured after 2 hrs by AlphaScreen assay
How it was run: as §3, with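 “VCB. Biotin-Bim (80 nM, for BCL-2) or biotin-Bad (16 nM, for BCL-XL) was combined with serially diluted compound and 6×His protein in 25 mM HEPES pH 7.5, 100 mM NaCl, 0.1% BSA, 0.005% Tween 20.” for “VCB.”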

Platelet = test: Cytotoxicity against platelets in human PRP assessed as reduction in cell viability measured after 48 hrs by MTS assay; assay type: cell-based
How it was run: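 Washed human platelets from PRP were kept in HEPES Tyrode's buffer with 1 µM PGE1 and 0.2 units/mL apyrase at 2×10^8/mL.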

RS4-11 [11] = test: Cytotoxicity against human RS4-11 cells assessed as reduction in cell viability measured after 48 hrs in presence of VHL-032 by MTS assay; assay type: functional, cell-based; conditions: RS4-11, 48 h
How it was run: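 RS4;11 cells were pretreated with 10 µM VHL-032, then exposed to compound for 48 h. Viability was read by MTS; three independent experiments in triplicate.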

[12] = (§5) Binding affinity to C-terminal His-tagged human BCL-2 (1 to 211 residues) expressed in Escherichia coli/recombinant human VHL (54 to end residues) fused to human N-terminal GST-tagged elongin-C/elongin -B/N-terminal His-tagged CUL2/Rbx1 expressed in baculovirus infected Sf21 insect cells measured after 2 hrs by AlphaScreen assay
How it was run: as §3, with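 “VCB. Biotin-Bim (80 nM, for BCL-2) or biotin-Bad (16 nM, for BCL-XL) was combined with serially diluted compound and 6×His protein in 25 mM HEPES pH 7.5, 100 mM NaCl, 0.1% BSA, 0.005% Tween 20.” for “VCB.”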

[13] = as §5, with “cells assessed as ternary complex formation at up to 100000 nM” for “cells”, “30 mins” for “2 hrs”, “AlphaLISA” for “AlphaScreen”
How it was run: (§6)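 Cell-free ternary complex AlphaLISA: 6×His-tagged BCL-XL, BCL-2 or MCL-1 (20 nM) mixed with serially diluted compound (4× dilution) and GST-VCB (20 nM) in 25 mM HEPES pH 7.5, 100 mM NaCl, 0.1% BSA, 0.005% Tween 20. After 30 min at room temperature, glutathione donor beads were added for 15 min, then anti-His acceptor beads for 45 min in the dark. Luminescence was plotted against log compound concentration.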

[14] = molecular target: T1, von Hippel-Lindau disease tumor suppressor/Bcl-2-like protein 1; test: Protac activity at VHL/BCL-XL in human RS4-11 cells assessed as decrease in BCL-XL protein level by densitometric analysis; assay type: cell-based; how it was run: as §1
Target sequence in this assay (Q07817 whole entry): as the sequence (Q07817 whole entry, looked up) above
Target sequence in this assay (P40337 whole entry): as the sequence (P40337 whole entry, looked up) above

[15] = molecular target: Apoptosis regulator Bcl-2 (Homo sapiens, UniProt P10415); test: Displacement of biotin-tagged MRPEPATIAQELRRIGDEFNA from C-terminal His-tagged human BCL-2 (1` to 211 residues) expressed in Escherichia coli measured after 2 hrs by AlphaScreen assay; how it was run: as §3
Chain of Apoptosis regulator Bcl-2 (P10415 whole entry): as the sequence (P10415 whole entry, looked up) above

[16] = as §4, with “cells assessed as ternary complex formation at up to 100000 nM” for “cells”, “30 mins” for “2 hrs”, “AlphaLISA” for “AlphaScreen”; how it was run: as §6
[17] = molecular target: T2, von Hippel-Lindau disease tumor suppressor/Apoptosis regulator Bcl-2 (Homo sapiens); test: Binding affinity to VHL/BCL-2 in human RS4-11 cells assessed as ternary complex formation at up to 300 nM measured after 12 hrs by immunoprecipitation assay; assay type: cell-based
[18] = molecular target: T1, von Hippel-Lindau disease tumor suppressor/Bcl-2-like protein 1; test: Protac activity at VHL/BCL-XL in human MOLT-4 cells assessed as induction of BCL-XL degradation measured after 16 hrs by Western blot analysis; assay type: cell-based; how it was run: as §1
Target sequence in this assay (Q07817 whole entry): as the sequence (Q07817 whole entry, looked up) above
Target sequence in this assay (P40337 whole entry): as the sequence (P40337 whole entry, looked up) above

Structure (SMILES): Cc1ncsc1-c1ccc([C@H](C)NC(=O)[C@@H]2C[C@@H](O)CN2C(=O)[C@@H](NC(=O)CCCCCCC(=O)NCC2(C)CCC(c3ccc(Cl)cc3)=C(CN3CCN(c4ccc(C(=O)NS(=O)(=O)c5ccc(N[C@H](CCN6CCOCC6)CSc6ccccc6)c(S(=O)(=O)C(F)(F)F)c5)cc4)CC3)C2)C(C)(C)C)cc1 (some centres undefined)
IC50 (MOLT-4): 0.219 µM
IC50 (RS4-11 [1]): 0.108 µM

Structure (SMILES): Cc1ncsc1-c1ccc([C@H](C)NC(=O)[C@@H]2C[C@@H](O)CN2C(=O)[C@@H](NC(=O)CCCCCCCCCC(=O)NCC2(C)CCC(c3ccc(Cl)cc3)=C(CN3CCN(c4ccc(C(=O)NS(=O)(=O)c5ccc(N[C@H](CCN6CCOCC6)CSc6ccccc6)c(S(=O)(=O)C(F)(F)F)c5)cc4)CC3)C2)C(C)(C)C)cc1 (some centres undefined)
IC50 (MOLT-4): 0.0746 µM
IC50 (RS4-11 [1]): 0.0292 µM

Activity [2]: inactive
Activity [3]: inactive
Activity [4]: inactive
Activity [5]: inactive
Activity [6]: inactive
Activity [7]: inactive
Activity [8]: Active
Structure (SMILES): Cc1ncsc1-c1ccc([C@H](C)NC(=O)[C@@H]2C[C@H](O)CN2C(=O)[C@@H](NC(=O)CCCCCCCCC(=O)NC[C@]2(C)CCC(c3ccc(Cl)cc3)=C(CN3CCN(c4ccc(C(=O)NS(=O)(=O)c5ccc(N[C@H](CCN6CCOCC6)CSc6ccccc6)c(S(=O)(=O)C(F)(F)F)c5)cc4)CC3)C2)C(C)(C)C)cc1
IC50 (MOLT-4): 0.821 µM
IC50 (RS4-11 [1]): 0.328 µM

Ki (Bcl-2-like protein 1): 0.00275 µM
DC50 [9]: 0.127 µM
Activity [3]: Active
Activity [5]: Active
DC50 [14]: 0.0752 µM
Kd [15]: 0.00147 µM
Structure (SMILES): Cc1ncsc1-c1ccc([C@H](C)NC(=O)[C@@H]2C[C@@H](O)CN2C(=O)[C@@H](NC(=O)CCCCCCCCC(=O)NC[C@@]2(C)CCC(c3ccc(Cl)cc3)=C(CN3CCN(c4ccc(C(=O)NS(=O)(=O)c5ccc(N[C@H](CCN6CCOCC6)CSc6ccccc6)c(S(=O)(=O)C(F)(F)F)c5)cc4)CC3)C2)C(C)(C)C)cc1
Kd [10]: 0.00064 µM
IC50 (Platelet): 9.85 µM
IC50 (RS4-11 [11]): 1.04 µM
Kd [12]: 0.00055 µM
IC50 (MOLT-4): 0.17 µM
Activity [13]: Active
IC50 (RS4-11 [1]): 0.418 µM
Activity [16]: Active

Structure (SMILES): Cc1ncsc1-c1ccc([C@H](C)NC(=O)[C@@H]2C[C@@H](O)CN2C(=O)[C@@H](NC(=O)CCCCCCCCCCCC(=O)NCC2(C)CCC(c3ccc(Cl)cc3)=C(CN3CCN(c4ccc(C(=O)NS(=O)(=O)c5ccc(N[C@H](CCN6CCOCC6)CSc6ccccc6)c(S(=O)(=O)C(F)(F)F)c5)cc4)CC3)C2)C(C)(C)C)cc1 (some centres undefined)
IC50 (MOLT-4): 0.334 µM
IC50 (RS4-11 [1]): 0.41 µM

Structure (SMILES): Cc1ncsc1-c1ccc([C@H](C)NC(=O)[C@@H]2C[C@@H](O)CN2C(=O)[C@@H](NC(=O)CCCCCCCC(=O)NCC2(C)CCC(c3ccc(Cl)cc3)=C(CN3CCN(c4ccc(C(=O)NS(=O)(=O)c5ccc(N[C@H](CCN6CCOCC6)CSc6ccccc6)c(S(=O)(=O)C(F)(F)F)c5)cc4)CC3)C2)C(C)(C)C)cc1 (some centres undefined)
IC50 (MOLT-4): 0.125 µM
IC50 (RS4-11 [1]): 0.0437 µM

Activity [4]: inactive
Activity [8]: Active
Activity [17]: Active
Structure (SMILES): CC1(C)CCC(c2ccc(Cl)cc2)=C(CN2CCN(c3ccc(C(=O)NS(=O)(=O)c4ccc(N[C@H](CCN5CCOCC5)CSc5ccccc5)c(S(=O)(=O)C(F)(F)F)c4)cc3)CC2)C1 [NAVITOCLAX]
IC50 (Platelet): 0.325 µM

DC50 [9]: 0.0316 µM
Activity [3]: Active
DC50 [18]: 0.0272 µM
Activity [5]: Active
DC50 [14]: 0.0226 µM
Structure (SMILES): Cc1ncsc1-c1ccc([C@H](C)NC(=O)[C@@H]2C[C@@H](O)CN2C(=O)[C@@H](NC(=O)CCCCCCCCC(=O)NCC2(C)CCC(c3ccc(Cl)cc3)=C(CN3CCN(c4ccc(C(=O)NS(=O)(=O)c5ccc(N[C@H](CCN6CCOCC6)CSc6ccccc6)c(S(=O)(=O)C(F)(F)F)c5)cc4)CC3)C2)C(C)(C)C)cc1 (some centres undefined)
IC50 (Platelet): 2.9 µM
IC50 (RS4-11 [11]): 0.481 µM
IC50 (MOLT-4): 0.0321 µM
IC50 (RS4-11 [1]): 0.0233 µM

Structure (SMILES): Cc1ncsc1-c1ccc([C@H](C)NC(=O)[C@@H]2C[C@@H](O)CN2C(=O)[C@@H](NC(=O)CCCCC(=O)NCC2(C)CCC(c3ccc(Cl)cc3)=C(CN3CCN(c4ccc(C(=O)NS(=O)(=O)c5ccc(N[C@H](CCN6CCOCC6)CSc6ccccc6)c(S(=O)(=O)C(F)(F)F)c5)cc4)CC3)C2)C(C)(C)C)cc1 (some centres undefined)
IC50 (MOLT-4): 0.34 µM
IC50 (RS4-11 [1]): 0.304 µM

Structure (SMILES): Cc1ncsc1-c1ccc([C@H](C)NC(=O)[C@@H]2C[C@@H](O)CN2C(=O)[C@@H](NC(=O)CCCCCCCCCCC(=O)NCC2(C)CCC(c3ccc(Cl)cc3)=C(CN3CCN(c4ccc(C(=O)NS(=O)(=O)c5ccc(N[C@H](CCN6CCOCC6)CSc6ccccc6)c(S(=O)(=O)C(F)(F)F)c5)cc4)CC3)C2)C(C)(C)C)cc1 (some centres undefined)
IC50 (MOLT-4): 0.112 µM
IC50 (RS4-11 [1]): 0.0963 µM

Structure (SMILES): Cc1ncsc1-c1ccc([C@H](C)NC(=O)[C@@H]2C[C@@H](O)CN2C(=O)[C@@H](NC(=O)CCCCCC(=O)NCC2(C)CCC(c3ccc(Cl)cc3)=C(CN3CCN(c4ccc(C(=O)NS(=O)(=O)c5ccc(N[C@H](CCN6CCOCC6)CSc6ccccc6)c(S(=O)(=O)C(F)(F)F)c5)cc4)CC3)C2)C(C)(C)C)cc1 (some centres undefined)
IC50 (MOLT-4): 0.307 µM
